Reference: ChEMBL document CHEMBL4184106, “Discovering alkylamide derivatives of bexarotene as new therapeutic agents against triple-negative breast cancer” (Bioorg Med Chem Lett, 2018)
Calls of active or inactive are those of the source. No cut-off for these calls is given here.

How the values were obtained:
MCF7 [1] = test: Inhibition of mammosphere formation in human MCF7 cells assessed as ratio of C-Myc to beta actin level at 5 uM by Western blot analysis (Rvb= 1); assay type: functional
How it was run: (§1)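 Post-treatment cell lysates were probed by Western blot for CSC markers, with β-actin as the loading control. Band densitometry was normalized to DMSO-treated samples.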

MCF7 [2] = test: Cytotoxicity against human MCF7 cells assessed as reduction in cell viability at 5 uM by MTT assay; assay type: functional
MDA-MB-231 [3] = test: Cytotoxicity against human MDA-MB-231 cells assessed as reduction in cell viability at 5 uM by MTT assay; assay type: functional
BT-549 [4] = test: Cytotoxicity against human BT549 cells assessed as reduction in cell viability at 5 uM by MTT assay; assay type: functional
MDA-MB-231 [5] = test: Cytotoxicity against human MDA-MB-231 cells assessed as reduction in cell viability by MTT assay; assay type: functional, cell-based
BT-549 [6] = test: Cytotoxicity against human BT549 cells assessed as reduction in cell viability by MTT assay; assay type: functional, cell-based
MCF-10A [7] = test: Cytotoxicity against human MCF10A cells assessed as reduction in cell viability by MTT assay; assay type: cell-based
MDA-MB-231 [8] = test: Induction of apoptosis in human MDA-MB-231 cells assessed as ratio of cleaved caspase-3 to beta-actin level at 5 uM by western blot analysis (reference value: 1); assay type: functional
BT-549 [9] = test: Induction of apoptosis in human BT549 cells assessed as ratio of cleaved caspase-3 to beta-actin level at 5 uM by western blot analysis (reference value: 1); assay type: functional
MCF-10A [10] = test: Induction of apoptosis in human MCF10A cells assessed as ratio of cleaved caspase-3 to beta-actin level at 5 uM by western blot analysis (reference value: 1); assay type: cell-based
MCF7 [11] = test: Induction of apoptosis in human MCF7 cells assessed as ratio of cleaved caspase-3 to beta-actin level at 5 uM by western blot analysis (reference value: 1); assay type: functional
MDA-MB-231 [12] = test: Induction of apoptosis in human MDA-MB-231 cells assessed as ratio of cleaved caspase-8 to beta-actin level at 5 uM by western blot analysis (reference value: 1); assay type: functional
BT-549 [13] = test: Induction of apoptosis in human BT549 cells assessed as ratio of cleaved caspase-8 to beta-actin level at 5 uM by western blot analysis (reference value: 1); assay type: functional
MCF-10A [14] = test: Induction of apoptosis in human MCF10A cells assessed as ratio of cleaved caspase-8 to beta-actin level at 5 uM by western blot analysis (reference value: 1); assay type: cell-based
MCF7 [15] = test: Induction of apoptosis in human MCF7 cells assessed as ratio of cleaved caspase-8 to beta-actin level at 5 uM by western blot analysis (reference value: 1); assay type: functional
MDA-MB-231 [16] = test: Induction of apoptosis in human MDA-MB-231 cells assessed as ratio of cleaved caspase-9 to beta-actin level at 5 uM by western blot analysis (reference value: 1); assay type: functional
BT-549 [17] = test: Induction of apoptosis in human BT549 cells assessed as ratio of cleaved caspase-9 to beta-actin level at 5 uM by western blot analysis (reference value: 1); assay type: functional
MCF-10A [18] = test: Induction of apoptosis in human MCF10A cells assessed as ratio of cleaved caspase-9 to beta-actin level at 5 uM by western blot analysis (reference value: 1); assay type: cell-based
MCF7 [19] = test: Induction of apoptosis in human MCF7 cells assessed as ratio of cleaved caspase-9 to beta-actin level at 5 uM by western blot analysis (reference value: 1); assay type: functional
MCF7 [20] = test: Inhibition of colony formation in human MCF7 cells at 5 uM supplemented with fresh medium containing compound every 3 to 4 days for 7 days by crystal violet staining based adherent cell colony-forming assay; assay type: functional
How it was run: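 MCF-7 cells were plated for adherent colony formation and treated for 7 days. Colonies were counted at the end of treatment and normalized to untreated samples.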

MDA-MB-231 [21] = test: Inhibition of colony formation in human MDA-MB-231 cells at 2 uM supplemented with fresh medium containing compound every 3 days for 10 days by microscopic method based soft agar colony formation assay relative to control; assay type: functional
MDA-MB-231 [22] = test: Anti-migratory activity against human MDA-MB-231 cells assessed as reduction in wound closure at 2 uM up to 24 hrs by wound-healing assay; assay type: functional, cell-based
How it was run: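 MDA-MB-231 monolayer was scratched to make a wound gap. Cells were treated alongside a DMSO vehicle control, and migration into the gap was imaged at 24 h.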

MCF7 [23] = test: Inhibition of mammosphere formation in human MCF7 cells at 2 uM after 7 days by microscopic method; assay type: functional, cell-based
How it was run: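 MCF-7 cells were grown under mammosphere-forming conditions with compound. Spheres 60 μm or larger were counted for quantitation.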

MCF7 [24] = test: Down regulation of c-Myc expression in human MCF7 cells at 5 uM by Western blot analysis; assay type: functional
How it was run: (§2)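 MCF-7 cells were treated and lysates probed by Western blot for CSC-related markers, with β-actin as loading control. Band densitometry was normalized to DMSO-treated samples.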

MCF7 [25] = test: Down regulation of KLF4 expression in human MCF7 cells at 5 uM by Western blot analysis; assay type: functional; how it was run: as §2
MCF7 [26] = test: Down regulation of Nanog expression in human MCF7 cells at 5 uM by Western blot analysis; assay type: functional; how it was run: as §2
MCF7 [27] = test: Down regulation of Oct4A expression in human MCF7 cells at 5 uM by Western blot analysis; assay type: functional; how it was run: as §2
MDA-MB-231 [28] = test: Down regulation of KLF4 expression in human MDA-MB-231 cells at 5 uM by Western blot analysis; assay type: functional
MCF7 [29] = test: Inhibition of mammosphere formation in human MCF7 cells assessed as ratio of KLF4 to beta actin level at 5 uM by Western blot analysis (Rvb= 1); assay type: functional; how it was run: as §1
MCF7 [30] = test: Inhibition of mammosphere formation in human MCF7 cells assessed as ratio of Nanog to beta actin level at 5 uM by Western blot analysis (Rvb= 1); assay type: functional; how it was run: as §1
MCF7 [31] = test: Inhibition of mammosphere formation in human MCF7 cells assessed as ratio of Oct4A to beta actin level at 5 uM by Western blot analysis (Rvb= 1); assay type: functional; how it was run: as §1
MCF7 [32] = test: Inhibition of mammosphere formation in human MCF7 cells assessed as ratio of Sox2 to beta actin level at 5 uM by Western blot analysis (Rvb= 1); assay type: functional; how it was run: as §1
MDA-MB-231 [33] = test: Inhibition of mammosphere formation in human MDA-MB-231 cells assessed as ratio of C-Myc to beta actin level at 5 uM by Western blot analysis (Rvb= 1); assay type: functional; how it was run: as §1
MDA-MB-231 [34] = test: Inhibition of mammosphere formation in human MDA-MB-231 cells assessed as ratio of KLF4 to beta actin level at 5 uM by Western blot analysis (Rvb= 1); assay type: functional; how it was run: as §1
BT-549 [35] = test: Inhibition of mammosphere formation in human BT549 cells assessed as ratio of C-Myc to beta actin level at 5 uM by Western blot analysis (Rvb= 1); assay type: functional
BT-549 [36] = test: Inhibition of mammosphere formation in human BT549 cells assessed as ratio of KLF4 to beta actin level at 5 uM by Western blot analysis (Rvb= 1); assay type: functional
MDA-MB-231 [37] = test: Effect on epithelial-mesenchymal transition in human MDA-MB-231 cells assessed as ratio of E-cadherin to beta-actin level at 5 uM by Western blot analysis (reference value: 1); assay type: functional
MDA-MB-231 [38] = test: Effect on epithelial-mesenchymal transition in human MDA-MB-231 cells assessed as ratio of vimentin to beta-actin level at 5 uM by Western blot analysis (reference value: 1); assay type: functional
MDA-MB-231 [39] = test: Effect on epithelial-mesenchymal transition in human MDA-MB-231 cells assessed as ratio of slug to beta-actin level at 5 uM by Western blot analysis (reference value: 1); assay type: functional
BT-549 [40] = test: Effect on epithelial-mesenchymal transition in human BT549 cells assessed as ratio of E-cadherin to beta-actin level at 5 uM by Western blot analysis (reference value: 1); assay type: functional
BT-549 [41] = test: Effect on epithelial-mesenchymal transition in human BT549 cells assessed as ratio of vimentin to beta-actin level at 5 uM by Western blot analysis (reference value: 1); assay type: functional
BT-549 [42] = test: Effect on epithelial-mesenchymal transition in human BT549 cells assessed as ratio of slug to beta-actin level at 5 uM by Western blot analysis (reference value: 1); assay type: functional

In the case of `C=C(c1ccc(C(=O)NCCN(CC)CC)cc1)c1cc2c(cc1C)C(C)(C)CCC2(C)C`, the Ratio (MCF7 [1]) is reported as 0.7, the Activity (MCF7 [2]) is reported as 40% and the Activity (MDA-MB-231 [3]) is reported as 60%. The Activity (BT-549 [4]) was 60%, the EC50 (MDA-MB-231 [5]) was less than 10 µM and the EC50 (BT-549 [6]) was less than 10 µM. The Activity (MCF-10A [7]) was “Non-Toxic”, the Ratio (MDA-MB-231 [8]) was 1.3 and the Ratio (BT-549 [9]) was 2.6. It also gave a Ratio (MCF-10A [10]) of 1.1, a Ratio (MCF7 [11]) of 0.9 and a Ratio (MDA-MB-231 [12]) of 1.5. It also gave a Ratio (BT-549 [13]) of 2.1, a Ratio (MCF-10A [14]) of 1 and a Ratio (MCF7 [15]) of 1. For the same compound, the Ratio (MDA-MB-231 [16]) was 2.5, the Ratio (BT-549 [17]) was 2.3 and the Ratio (MCF-10A [18]) was 1. For the same compound, the Ratio (MCF7 [19]) was 1, the “inhibition (INH)” value (MCF7 [20]) was 80% and the “inhibition (INH)” value (MDA-MB-231 [21]) was 90%. For the same compound, the Activity (MDA-MB-231 [22]) was “Active”, the inhibition (MCF7 [23]) was “Active” and the Activity (MCF7 [24]) was 10 - 30%. The Activity (MCF7 [25]) was 10 - 30%, the Activity (MCF7 [26]) was 20% and the Activity (MCF7 [27]) was 50%. For the same compound, the Activity (MDA-MB-231 [28]) was 50%, the Ratio (MCF7 [29]) was 0.9 and the Ratio (MCF7 [30]) was 0.8. For the same compound, the Ratio (MCF7 [31]) was 0.5, the Ratio (MCF7 [32]) was 0.9 and the Ratio (MDA-MB-231 [33]) was 0.9. It also gave a Ratio (MDA-MB-231 [34]) of 0.5, a Ratio (BT-549 [35]) of 0.9 and a Ratio (BT-549 [36]) of 0.5. The Ratio (MDA-MB-231 [37]) was 1.9, the Ratio (MDA-MB-231 [38]) was 0.4 and the Ratio (MDA-MB-231 [39]) was 0.9. The Ratio (BT-549 [40]) was 2.4, the Ratio (BT-549 [41]) was 0.4 and the Ratio (BT-549 [42]) was 0.4.
